Measurements published in ChEMBL document CHEMBL4130613, “Identification and Proposed Relative and Absolute Configurations of Niphimycins C-E from the Marine-Derived Streptomyces sp. IMB7-145 by Genomic Analysis” (J Nat Prod, 2018).
Converted amounts (≈) assume the structure as drawn.

Key:
[1] = tested on: Mycobacterium tuberculosis; experiment: Antibacterial activity against Mycobacterium tuberculosis H37Rv […] by agar dilution method; type: functional
[2] = tested on: HeLa; experiment: Cytotoxicity against human HeLa cells after 48 hrs by SRB assay; type: functional, cell-based
How it was run: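 HeLa human cervical carcinoma cells obtained from ATCC. Cytotoxicity was read by sulforhodamine B staining following an earlier published protocol, with doxorubicin hydrochloride as positive control. Values are reported as IC50.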

[3] = tested on: Pseudomonas aeruginosa; experiment: Antibacterial activity against Pseudomonas aeruginosa PAO1 after 18 hrs by agar dilution method; type: functional; conditions: PAO1, 18 h
[4] = tested on: Enterococcus faecium; experiment: Antibacterial activity against vancomycin-resistant Enterococcus faecium ATCC 700221 after 18 hrs by agar dilution method; type: functional; conditions: ATCC 700221, 18 h
[5] = tested on: Morganella morganii; experiment: Antibacterial activity against Morganella morganii ATCC 25830 after 18 hrs by agar dilution method; type: functional; conditions: ATCC 25830, 18 h
[6] = tested on: Escherichia coli; experiment: Antibacterial activity against extended-spectrum beta-lactamase-negative Escherichia coli ATCC 25922 after 18 hrs by agar dilution method; type: functional; conditions: ATCC 25922, 18 h
[7] = tested on: Staphylococcus aureus; experiment: Antibacterial activity against methicillin-resistant Staphylococcus aureus ATCC 33591 after 18 hrs by agar dilution method; type: functional; conditions: ATCC 33591, 18 h
[8] = tested on: Stenotrophomonas maltophilia; experiment: Antibacterial activity against Stenotrophomonas maltophilia ATCC 13636 after 18 hrs by agar dilution method; type: functional; conditions: ATCC 13636, 18 h
[9] = tested on: Klebsiella pneumoniae; experiment: Antibacterial activity against extended-spectrum beta-lactamase-positive Klebsiella pneumoniae ATCC 700603 after 18 hrs by agar dilution method; type: functional; conditions: Klebsiella pneumoniae, 700603, 18 h
[10] = tested on: Enterococcus faecalis; experiment: Antibacterial activity against vancomycin-resistant Enterococcus faecalis 09-9 after 18 hrs by agar dilution method; type: functional; conditions: 09-9, 18 h
[11] = tested on: Providencia rettgeri; experiment: Antibacterial activity against Providencia rettgeri ATCC 31052 after 18 hrs by agar dilution method; type: functional; conditions: ATCC 31052, 18 h
[12] = tested on: Klebsiella pneumoniae; experiment: Antibacterial activity against extended-spectrum beta-lactamase-positive Klebsiella pneumoniae 12-8 after 18 hrs by agar dilution method; type: functional; conditions: 12-8, 18 h
[13] = tested on: Acinetobacter calcoaceticus; experiment: Antibacterial activity against Acinetobacter calcoaceticus ATCC 19606 after 18 hrs by agar dilution method; type: functional; conditions: ATCC 19606, 18 h
[14] = tested on: Klebsiella pneumoniae; experiment: Antibacterial activity against extended-spectrum beta-lactamase-negative Klebsiella pneumoniae 7 after 18 hrs by agar dilution method; type: functional; conditions: Klebsiella pneumoniae, 7, 18 h
[15] = tested on: Pseudomonas aeruginosa; experiment: Antibacterial activity against Pseudomonas aeruginosa 12-16 after 18 hrs by agar dilution method; type: functional; conditions: 12-16, 18 h
[16] = tested on: Enterococcus faecalis; experiment: Antibacterial activity against vancomycin-resistant Enterococcus faecalis ATCC 51299 after 18 hrs by agar dilution method; type: functional; conditions: ATCC 51299, 18 h
[17] = tested on: Proteus mirabilis; experiment: Antibacterial activity against Proteus mirabilis 12-6 after 18 hrs by agar dilution method; type: functional; conditions: 12-6, 18 h
[18] = tested on: Mycobacterium tuberculosis; experiment: Antibacterial activity against Mycobacterium tuberculosis isolate FJ05060 […] by agar dilution method; type: functional
[19] = tested on: Klebsiella aerogenes; experiment: Antibacterial activity against Enterobacter aerogenes ATCC 13048 after 18 hrs by agar dilution method; type: functional; conditions: ATCC 13048, 18 h
[20] = tested on: Staphylococcus aureus; experiment: Antibacterial activity against methicillin-resistant Staphylococcus aureus 12-33 after 18 hrs by agar dilution method; type: functional; conditions: 12-33, 18 h
[21] = tested on: Staphylococcus epidermidis; experiment: Antibacterial activity against methicillin-resistant Staphylococcus epidermidis 12-8 after 18 hrs by agar dilution method; type: functional; conditions: 12-8, 18 h
[22] = tested on: Escherichia coli; experiment: Antibacterial activity against extended-spectrum beta-lactamase-negative Escherichia coli 12-14 after 18 hrs by agar dilution method; type: functional; conditions: 12-14, 18 h
[23] = tested on: Citrobacter freundii; experiment: Antibacterial activity against Citrobacter freundii ATCC 43864 after 18 hrs by agar dilution method; type: functional; conditions: ATCC 43864, 18 h
[24] = tested on: Mycobacterium tuberculosis; experiment: Antibacterial activity against Mycobacterium tuberculosis isolate FJ05349 […] by agar dilution method; type: functional
[25] = tested on: Serratia marcescens; experiment: Antibacterial activity against Serratia marcescens ATCC 21074 after 18 hrs by agar dilution method; type: functional; conditions: ATCC 21074, 18 h
[26] = tested on: Enterobacter cloacae; experiment: Antibacterial activity against Enterobacter cloacae ATCC 43560 after 18 hrs by agar dilution method; type: functional; conditions: ATCC 43560, 18 h
[27] = tested on: Escherichia coli; experiment: Antibacterial activity against extended-spectrum beta-lactamase-positive Escherichia coli 12-15 after 18 hrs by agar dilution method; type: functional; conditions: 12-15, 18 h
[28] = tested on: Proteus vulgaris; experiment: Antibacterial activity against Proteus vulgaris ATCC 29905 after 18 hrs by agar dilution method; type: functional; conditions: ATCC 29905, 18 h
[29] = tested on: Pseudomonas aeruginosa; experiment: Antibacterial activity against Pseudomonas aeruginosa ATCC 27853 after 18 hrs by agar dilution method; type: functional; conditions: ATCC 27853, 18 h
[30] = tested on: Enterococcus faecium; experiment: Antibacterial activity against vancomycin-resistant Enterococcus faecium 12-1 after 18 hrs by agar dilution method; type: functional; conditions: 12-1, 18 h
[31] = tested on: Klebsiella pneumoniae; experiment: Antibacterial activity against extended-spectrum beta-lactamase-negative Klebsiella pneumoniae 12-4 after 18 hrs by agar dilution method; type: functional; conditions: 12-4, 18 h
[32] = tested on: Klebsiella pneumoniae; experiment: Antibacterial activity against NDM-1 positive Klebsiella pneumoniae ATCC BAA-2146 after 18 hrs by agar dilution method; type: functional; conditions: ATCC BAA-2146, 18 h
[33] = tested on: Escherichia coli; experiment: Antibacterial activity against extended-spectrum beta-lactamase-negative Escherichia coli 1515 after 18 hrs by agar dilution method; type: functional; conditions: Escherichia coli, 1515, 18 h
[34] = tested on: Candida albicans; experiment: Antifungal activity against Candida albicans ATCC 10231 after 18 hrs by agar dilution method; type: functional; conditions: ATCC 10231, 18 h

SMILES	MIC [1] [µg/mL]	IC50 [2] [µM]	MIC [3] [µg/mL]	MIC [4] [µg/mL]	MIC [5] [µg/mL]	MIC [6] [µg/mL]	MIC [7] [µg/mL]	MIC [8] [µg/mL]	MIC [9] [µg/mL]	MIC [10] [µg/mL]	MIC [11] [µg/mL]	MIC [12] [µg/mL]	MIC [13] [µg/mL]	MIC [14] [µg/mL]	MIC [15] [µg/mL]	MIC [16] [µg/mL]	MIC [17] [µg/mL]	MIC [18] [µg/mL]	MIC [19] [µg/mL]	MIC [20] [µg/mL]	other results
CNC(=N)NCCC/C=C/CCC[C@H](C)C[C@H](C)[C@H]1OC(=O)[C@H](C)[C@H](O)/C=C/[C@H](C)[C@H](O)C[C@H](O)[C@H](C)[C@@H](O)CC[C@H](C)[C@H](O)C[C@]2(O)O[C@H](C[C@@H](O)C[C@H](OC(=O)CC(=O)O)C[C@@H](O)[C@H](C)[C@H](O)/C=C/C=C/[C@@H]1C)C[C@H](O)[C@H]2O	4 (≈ 3.5 µM)	3 to 9	> 64	64 (≈ 56 µM)	> 64	> 64	4 to 32 (≈ 3.5 to 28 µM)	> 64	> 64	64 (≈ 56 µM)	> 64	> 64	> 64	> 64	> 64	64 (≈ 56 µM)	> 64	4 to 16 (≈ 3.5 to 14 µM)	> 64	4 to 32 (≈ 3.5 to 28 µM)	MIC [21]: 4 to 32 µg/mL (≈ 3.5 to 28 µM); MIC [22]: > 64 µg/mL; MIC [23]: > 64 µg/mL; MIC [24]: 4 to 16 µg/mL (≈ 3.5 to 14 µM); MIC [25]: > 64 µg/mL; MIC [26]: > 64 µg/mL; MIC [27]: > 64 µg/mL; MIC [28]: > 64 µg/mL; MIC [29]: > 64 µg/mL; MIC [30]: 64 µg/mL (≈ 56 µM); MIC [31]: > 64 µg/mL; MIC [32]: > 64 µg/mL; MIC [33]: > 64 µg/mL; MIC [34]: 8 to 32 µg/mL (≈ 7 to 28 µM)
CNC(=N)NCCC/C=C/CCC[C@H](C)C[C@H](C)[C@H]1OC(=O)[C@H](C)[C@H](O)/C=C/[C@H](C)[C@H](O)C[C@H](O)[C@H](C)[C@@H](O)CC[C@H](C)[C@H](O)C[C@]2(O)O[C@H](C[C@@H](OC(=O)CC(=O)O)C[C@H](O)C[C@@H](O)[C@H](C)[C@H](O)/C=C/C=C/[C@@H]1C)C[C@H](O)[C@H]2O	4 (≈ 3.5 µM)	3 to 9	> 64	64 (≈ 56 µM)	> 64	> 64	4 to 32 (≈ 3.5 to 28 µM)	> 64	> 64	64 (≈ 56 µM)	> 64	> 64	> 64	> 64	> 64	64 (≈ 56 µM)	> 64	4 to 16 (≈ 3.5 to 14 µM)	> 64	4 to 32 (≈ 3.5 to 28 µM)	MIC [21]: 4 to 32 µg/mL (≈ 3.5 to 28 µM); MIC [22]: > 64 µg/mL; MIC [23]: > 64 µg/mL; MIC [24]: 4 to 16 µg/mL (≈ 3.5 to 14 µM); MIC [25]: > 64 µg/mL; MIC [26]: > 64 µg/mL; MIC [27]: > 64 µg/mL; MIC [28]: > 64 µg/mL; MIC [29]: > 64 µg/mL; MIC [30]: 64 µg/mL (≈ 56 µM); MIC [31]: > 64 µg/mL; MIC [32]: > 64 µg/mL; MIC [33]: > 64 µg/mL; MIC [34]: 8 to 32 µg/mL (≈ 7 to 28 µM)
